Data from publication PMC11969896 (Virology Journal, 2025).
Values joined by “and” are separate entries in the source; they are usually repeats but may differ in a detail not shown here. Equal entries are not always repeated.

Columns and labels:
[1] = molecular target: T1, MNV RdRp (Norovirus, UniProt Q80J95); experiment: Size-exclusion chromatography of MNV RdRp with or without compound; parameters: species or system murine norovirus; conditions: 60 μM compound
T1 sequence (Q80J95 1178-1687 limits assumed): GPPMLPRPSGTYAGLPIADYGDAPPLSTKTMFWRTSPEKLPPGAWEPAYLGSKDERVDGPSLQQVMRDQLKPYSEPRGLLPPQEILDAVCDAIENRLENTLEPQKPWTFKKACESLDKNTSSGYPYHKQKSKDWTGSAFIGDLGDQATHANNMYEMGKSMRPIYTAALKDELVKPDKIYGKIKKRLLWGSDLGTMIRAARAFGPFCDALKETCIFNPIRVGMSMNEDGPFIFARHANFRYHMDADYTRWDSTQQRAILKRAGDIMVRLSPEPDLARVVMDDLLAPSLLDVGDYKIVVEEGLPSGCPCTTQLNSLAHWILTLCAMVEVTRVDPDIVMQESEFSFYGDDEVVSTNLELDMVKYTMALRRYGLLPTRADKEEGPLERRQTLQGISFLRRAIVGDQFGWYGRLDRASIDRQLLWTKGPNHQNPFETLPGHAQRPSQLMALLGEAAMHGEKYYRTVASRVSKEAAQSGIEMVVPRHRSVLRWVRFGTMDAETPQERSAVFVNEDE
How it was run: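 Purified RdRp, with or without 60 μM compound, run on a Superose 6 10/300 GL gel-filtration column equilibrated in 20 mM Tris-HCl pH 8.0, 150 mM NaCl, at 0.4 mL/min.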

[2] = system: MNV^CW3; experiment: MNV plaque assay; format: cell-based, murine norovirus; conditions: BV2 cells, 97 μM, 24 h
How it was run: (§1)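 Infected cells harvested at 24 hpi and frozen at −80 °C. RAW264.7 monolayers seeded at 1.8 × 10^6 cells/well; 16 h later, tenfold serial lysate dilutions applied for 1 h with rocking. Overlay of MEM, 10% FBS, 2 mM L-glutamine, 10 mM HEPES and 1% methylcellulose, incubated 2 days. Plaques stained with 0.2% crystal violet in 20% ethanol.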

[3] = system: MNV^CR6; experiment: MNV^CR6 replication in cell culture; format: cell-based, murine norovirus; conditions: BV2 and RAW264.7 cells
[4] = Cytotoxicity; format: cell-based; conditions: mouse, BV2 cells
[5] = system: MNV^CW3; experiment: Cell viability-based anti-MNV screening in MNV^CW3-infected BV2 cells; parameters: species or system murine norovirus; conditions: MNV^CW3 infection, 40 μg/mL compound, 24 h, DMSO control about 2.7%
How it was run: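 BV2 cells plated at 10,000/well 16–18 h before infection with MNV^CW3 at MOI 0.25 for 1 h. Medium then replaced with 40 μg/mL compound or DMSO vehicle. Viability read after 24 h as ATP level by luminescence kit. At least 3 biological repeats.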

[6] = Cytotoxicity; format: cell-based; conditions: mouse, RAW264.7 cells
[7] = molecular target: T2, MNV^CW3 RdRp (Norovirus, UniProt Q80J95); experiment: RdRp inhibition assay; format: biochemical, murine norovirus
T2 sequence (Q80J95 1178-1687 limits assumed): T1 sequence (Q80J95 1178-1687 limits assumed)
How it was run: (§2)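 MNV^CW3 RdRp (GST-tagged) or HNV GII.4 Sydney/2006 RdRp (His-tagged) expressed in E. coli BL21(DE3) and affinity-purified. Enzyme preincubated with compound 10 min at 30 °C in 10 mM PBS pH 7.5, 2.5 mM MnCl2, 5 mM DTT. Poly(C) and GTP then added (final 2.8 μM enzyme, 40 μg/mL poly(C), 25 μM GTP), 30 min at 30 °C. EDTA stop; dsRNA by PicoGreen (ex 480/em 520 nm); normalized to 0.5% DMSO vehicle.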

[8] = system: MNV^CW3; experiment: MNV viral genome copies quantification; format: cell-based, murine norovirus; conditions: BV2 cells, 40 μg/mL (97 μM), 24 h treatment
[9] = system: MNV^CW3; experiment: MNV viral genome copies quantification; format: cell-based, murine norovirus; conditions: RAW264.7 cells, 40 μg/mL, 24 h
[10] = system: MNV^CW3; experiment: Cell viability of MNV^CW3-infected RAW264.7 cells; format: cell-based, murine norovirus; conditions: RAW264.7 cells after MNV^CW3 infection, 24 h
[11] = molecular target: T3, HNV RdRp (Norovirus Hu/GII.4/Sydney348/97O/AU, UniProt Q2N379); experiment: RdRp inhibition assay; format: biochemical, human norovirus (G II 0.4/Sydney/2006)
T3 sequence (Q2N379 1-510): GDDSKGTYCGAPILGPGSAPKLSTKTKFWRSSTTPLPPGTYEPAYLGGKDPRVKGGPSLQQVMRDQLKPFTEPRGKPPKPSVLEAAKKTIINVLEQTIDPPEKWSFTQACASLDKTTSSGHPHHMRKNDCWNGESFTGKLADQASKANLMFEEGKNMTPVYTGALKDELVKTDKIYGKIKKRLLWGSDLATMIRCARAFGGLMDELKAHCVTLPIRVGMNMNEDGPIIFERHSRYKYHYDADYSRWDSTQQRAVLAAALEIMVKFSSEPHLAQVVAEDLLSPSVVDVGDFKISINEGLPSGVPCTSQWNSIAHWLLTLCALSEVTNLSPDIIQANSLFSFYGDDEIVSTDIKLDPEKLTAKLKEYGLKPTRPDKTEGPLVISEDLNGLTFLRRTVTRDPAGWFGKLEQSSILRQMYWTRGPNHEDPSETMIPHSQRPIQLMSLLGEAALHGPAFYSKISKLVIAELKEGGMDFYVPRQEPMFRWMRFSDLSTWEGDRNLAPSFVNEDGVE
How it was run: as §2

[12] = system: MNV^CW3; experiment: MNV plaque assay; format: cell-based, murine norovirus; conditions: RAW264.7 cells, 40 μg/mL, 24 h
How it was run: as §1

SMILES | main SEC peak formed by the protein when compound added (aggregation check) [1] | formation of MNV^CW3 plaques (viral titer) [2] | cell viability after MNV^CR6 infection [3] | MNV^CR6 plaque numbers ([3]; 97 μM) | MNV^CR6 viral genome copies ([3]; 97 μM (40 μg/mL)) | CC50 [4] | cell viability (ratio of live cells) [5] [%] | CC50 [6] [µM] | IC50 [7] [µM] | inhibition of MNV^CW3 RdRp ([7]; 35 μM RdRp in the reaction system, vs vehicle (0.5% DMSO), 4 μL of 100 μM compound (4 μM Co-29 final)) [%] | decrease of MNV^CW3 RNA level vs DMSO vehicle control [8] | MNV^CW3 genome copy number [9] | concentration of maximum effectiveness (cell viability) [10] [µg/mL] | IC50 [11] [µM] | inhibition of HNV RdRp ([11]; same assay, normalized to DMSO vehicle control) | MNV^CW3 viral titers [12]
N#Cc1c(-c2ccccc2O)nc(SCC(=O)Nc2cc(F)cc(F)c2)[nH]c1=O [Co-29, 2-((5-cyano-4-(2-hydroxyphenyl)-6-oxo-1,6-dihydropyrimidin-2-yl)thio)-N-(3,5-difluorophenyl)acetamide] | did not change | dramatically inhibited | increased cell viability | decreased plaque numbers | low levels of viral genome copies | ~52.2 µg/mL and ~126 µM | 36.9 | 105 | 32 | > 75 | more than 2 Log10-fold | decreased | 40 | 36.6 | more than 70% | decreased
C[C@@]1(O)[C@H](O)[C@@H](CO)O[C@H]1n1ccc(N)nc1=O [Compound 2CMC, 2′-C-methyl-cytidine, reference compound] | – | – | – | – | – | – | – | – | – | – | – | decreased | – | – | – | decreased
